6 compounds from ChEMBL document CHEMBL1123312, “In the search for new anticancer drugs. 17. Linear and cyclic polyether analogues of N,N:N',N':N'',N''-tri-1,2-ethanediylphosphoric triamide and N,N:N',N':N'',N''-tri-1,2-ethanediylphosphorothioic triamide” (J Med Chem, 1986) can be followed below.

Molecules are shown by their SMILES. “And” between values parts separate entries of the source, which are not always exact repeats. Equal values may be shown once.

Data set [1] in a line: partition coefficient with the use of 1-octanol / water solvent system. The class given is physicochemical. In outline:
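4 mL of 10 mM aqueous compound was stirred vigorously with 2 mL 1-octanol for 5 min at 25 °C. The aqueous layer was analysed by ³¹P NMR, and signal intensity (peak height × width at half-height) gave concentrations in each phase. P = [octanol]/[water].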

The test system of data set [2] is Mus musculus. As to the kind of experiment: Percentage increase in life span when the compound was administered intraperitoneally at dose of 20 mg/Kg in P388 leukemia in CDF1 mice was determined. The class given is functional. The following applies: P388, ip. In short, it runs like this: (§1)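 CD2F1 male mice, 19–22 g, in groups of six, inoculated ip with 10⁶ P388 cells on day 0. Dosed ip once daily for 9 days from day 1, in saline, or for linear polyethers in aqueous 2% Tween 80. Deaths and survivors were recorded to 30 days, some to 60. T/C is mean survival, treated vs tumour-bearing control. %ILS = [(T−C)/C]×100. Average day-5 weight change was taken as toxicity.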

Data set [3] relates to Mus musculus. As to the kind of experiment: Percentage increase in life span when the compound was administered intraperitoneally at dose of 60 mg/Kg in P388 leukemia in CDF1 mice was determined. The class given is functional. The following applies: P388, ip. In short, it runs like this: as §1
Data set [4] relates to Mus musculus. The data set can be described thus: Anticancer activity against P388 leukemia in CD2F1 male mice by 60 mg/kg/day. The format is functional. In outline: as §1
For data set [5], the system named is Mus musculus. The data set can be described thus: Anticancer activity against P388 leukemia in CD2F1 male mice expressed as Average % weight change on day 5 as a measure of toxicity was reported at a dose of 60 mg/kg/day. The format is functional. In short, it runs like this: as §1
Data set [6] deals with Mus musculus. The data set can be described thus: Compound was evaluated for the anticancer activity against P388 leukemia in CD2F1 male mice at a dose of 60 mg/kg/after 30 days; 0/6. The format is functional. In outline:
as §1

The subject of data set [7] is Mus musculus. As to the kind of experiment: Compound was evaluated for the anticancer activity against P388 leukemia in CD2F1 male mice at a dose of 20 mg/kg/after 30 days; 0/6. The class given is functional.
Data set [8] deals with Mus musculus. The data set can be described thus: Anticancer activity against P388 leukemia in CD2F1 male mice expressed as Average % weight change on day 5 as a measure of toxicity was reported at a dose of 20 mg/kg/day. The format is functional. In outline: as §1

As for `CCOCCOCCOP(=O)(N1CC1(C)C)N1CC1(C)C` (stereo unspecified), in data set [1], the Partition coefficient is reported as 1.65. Besides, in the data set on Mus musculus [2], the ILS (commonly how much longer treated animals lived than controls) at 20 mg/kg came to 28%. Moreover, in the data set on Mus musculus [3], the ILS at 60 mg/kg was 88%. Moreover, the T/C (usually the ratio of treated to control) with Mus musculus [4] was 188% and 88%. Further, the Weight change in the data set on Mus musculus [5] was 5.5%; with Mus musculus [8], 1.5%. Moreover, the Survivors with Mus musculus [6] and with Mus musculus [7] was 0 in each case.
In the case of `CCOCCOCCOP(=O)(N1CC1)N1CC1`, the Partition coefficient in data set [1] was determined as 1.25. The ILS at 20 mg/kg in the data set on Mus musculus [2] is 40%. In the data set on Mus musculus [3], this compound had an ILS at 60 mg/kg of 131%. Further, the T/C in the data set with Mus musculus [4] was 231% and 131%. In addition, the Weight change in the data set with Mus musculus [5] worked out at 4.5%; in the data set with Mus musculus [8], 2.8%. The Survivors with Mus musculus [6] and in the data set on Mus musculus [7] was 0 throughout.
As to `CCOCCOCCOP(=S)(N1CC1)N1CC1`, the Partition coefficient in data set [1] is listed as 2.4. Further, in the data set on Mus musculus [2], the ILS at 20 mg/kg worked out at 24%. The compound further showed an ILS at 60 mg/kg in the data set with Mus musculus [3] of 77%. The T/C in the data set with Mus musculus [4] was 177% and 77%. For the same compound, the figures for the Weight change in the data set on Mus musculus [5] and in the data set on Mus musculus [8] were 1.4% and 2.6%, respectively. The Survivors in the data set on Mus musculus [6] and in the data set on Mus musculus [7] was 0 in each case.
`CCOCCOCCOP(=S)(N1CC1(C)C)N1CC1(C)C` (stereo unspecified) gave a Partition coefficient in data set [1] of 2.95. Further, the ILS at 20 mg/kg in the data set with Mus musculus [2] was found to be 19%. Besides, the ILS at 60 mg/kg in the data set with Mus musculus [3] was determined as 42%. Moreover, the Weight change turned out to be 1.4% in the data set on Mus musculus [5] and 1.6% in the data set on Mus musculus [8]. Moreover, the Survivors in the data set with Mus musculus [6] and with Mus musculus [7] was 0 throughout.
The compound `O=P(N1CCOCCOCCOCCOCCOCC1)(N1CC1)N1CC1` came in with a Partition coefficient in data set [1] of 0.044. Further, the ILS at 20 mg/kg with Mus musculus [2] was 47%. Also, the ILS at 60 mg/kg in the data set on Mus musculus [3] stood at 88%. Further, the T/C in the data set on Mus musculus [4] was 188% and 88%. The figures for the Weight change with Mus musculus [5] and in the data set on Mus musculus [8] were 0.5% and 7.6%, respectively. For the same compound, the Survivors in the data set on Mus musculus [6] and with Mus musculus [7] was 0 in each case.
`S=P(N1CCOCCOCCOCCOCCOCC1)(N1CC1)N1CC1` had a Partition coefficient in data set [1] of 5.6. For the same compound, the ILS at 20 mg/kg in the data set with Mus musculus [2] stood at 2%. Further, the ILS at 60 mg/kg with Mus musculus [3] was 20%. The Weight change came out at 12.3% in the data set on Mus musculus [5] and 10.6% with Mus musculus [8]. The Survivors in the data set with Mus musculus [6] and in the data set on Mus musculus [7] was 0 throughout.
